From ChEMBL document CHEMBL4732111, “A greener protocol for the synthesis of phosphorochalcogenoates: Antioxidant and free radical scavenging activities” (Eur J Med Chem, 2021)

What was measured:
[1] = Stability of compound exposed to blue LED light using DCM as solvent assessed as parent compound remaining measured after 2 hrs by 31P-[1H] NMR spectroscopy; type: physicochemical; settings: DCM solution exposed to blue LED light, read-out: Stabilty
[2] = Drug metabolism in TsOH assessed as tetraethyl diphosphate formation measured after 2 hrs by 31P-[1H] NMR spectroscopy
[3] = Stability of compound in Na2CO3 measured after 24 hrs; type: physicochemical
[4] = Stability of compound exposed to blue LED light using DMSO as solvent measured after 24 hrs; type: physicochemical
[5] = Stability of compound exposed to blue LED light using DCM as solvent measured after 24 hrs; type: physicochemical
[6] = Stability of compound exposed to blue LED light using EtOH as solvent measured after 24 hrs; type: physicochemical
[7] = Stability of compound in TsOH measured after 24 hrs; type: physicochemical
Brain [8] = assay: Antioxidant activity in Swiss mouse brain cerebral tissue assessed as inhibition of SNP-induced lipid peroxidation by measuring TBARS level at 10 uM incubated for 1 hr relative to control; type: functional, tissue-based; parameters: scale not given: the % may be the effect or the level left
How it was run: (§1)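 Whole brain of male adult Swiss mice homogenized in cold 50 mM Tris-HCl pH 7.4 (1/5 w/v) and spun 2400 g, 10 min, 4 °C; supernatant S1 used. Peroxidation induced with sodium nitroprusside in the presence of compound. Then SDS 8.1%, TBA 0.8% and acetic acid/HCl pH 3.4 added, heated 95 °C for 2 h; MDA measured as marker. Trolox 10 µM as positive control. n = 3; one-way ANOVA with Tukey versus induced.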

Brain [9] = assay: Antioxidant activity in Swiss mouse brain cerebral tissue assessed as inhibition of sodium azide-induced reactive species production by measuring fluorescence unit at 10 uM by DCHF-DA dye based spectrofluorimetric method (reference value: 139 +/- 26.8 U); type: functional
Brain [10] = assay: Antioxidant activity in Swiss mouse brain cerebral tissue assessed as inhibition of sodium azide-induced reactive species production by measuring fluorescence unit at 50 uM by DCHF-DA dye based spectrofluorimetric method (reference value: 139 +/- 26.8 U); type: functional
Brain [11] = assay: Antioxidant activity in Swiss mouse brain cerebral tissue assessed as inhibition of sodium azide-induced reactive species production by measuring fluorescence unit at 100 uM by DCHF-DA dye based spectrofluorimetric method (reference value: 139 +/- 26.8 U); type: functional
Brain [12] = assay: Antioxidant activity in Swiss mouse brain cerebral tissue assessed as inhibition of sodium azide-induced reactive species production by measuring fluorescence unit at 500 uM by DCHF-DA dye based spectrofluorimetric method (reference value: 139 +/- 26.8 U); type: functional
[13] = Antioxidant activity assessed as ferric ion reducing activity by measuring absorbance at 10 uM measured after 40 mins by FRAP assay (reference value: 0.11 +/- 0.02); type: functional
How it was run: (§2)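 Compounds at 10–500 µM mixed with FRAP reagent (FeCl3, triazine and sodium acetate buffer pH 3.2; 10:1:1). Incubated 40 min at 37 °C in the dark; absorbance reported. Vehicle and Trolox 10 µM as controls. Mean ± SEM, n = 3; one-way ANOVA with Tukey versus vehicle.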

[14] = Antioxidant activity assessed as ferric ion reducing activity by measuring absorbance at 50 uM measured after 40 mins by FRAP assay (reference value: 0.11 +/- 0.02); type: functional; how it was run: as §2
[15] = Antioxidant activity assessed as ferric ion reducing activity by measuring absorbance at 100 uM measured after 40 mins by FRAP assay (reference value: 0.11 +/- 0.02); type: functional; how it was run: as §2
[16] = Antioxidant activity assessed as ferric ion reducing activity by measuring absorbance at 500 uM measured after 40 mins by FRAP assay (reference value: 0.11 +/- 0.02); type: functional; how it was run: as §2
[17] = Antioxidant activity assessed as DPPH radical scavenging activity at 10 uM incubated for 30 mins under dark condition relative to control; type: functional
How it was run: (§3)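 Compounds at 10–500 µM mixed with ethanolic DPPH solution. Incubated 30 min at 30 °C in the dark, then absorbance read at 517 nm. Scavenging expressed as percent relative to vehicle; Trolox 10 µM as positive control. Mean ± SEM, n = 3; one-way ANOVA with Tukey.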

[18] = Antioxidant activity assessed as DPPH radical scavenging activity at 50 uM incubated for 30 mins under dark condition relative to control; type: functional; how it was run: as §3
[19] = Antioxidant activity assessed as DPPH radical scavenging activity at 100 uM incubated for 30 mins under dark condition relative to control; type: functional; how it was run: as §3
[20] = Antioxidant activity assessed as DPPH radical scavenging activity at 500 uM incubated for 30 mins under dark condition relative to control; type: functional; how it was run: as §3
[21] = Antioxidant activity assessed as ABTS radical scavenging activity at 10 uM relative to control; type: functional
How it was run: (§4)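 Compounds at 10–500 µM mixed with ABTS•+ solution; scavenging read as fall in absorbance at 734 nm, expressed as percent scavenging relative to vehicle. Trolox 10 µM as positive control. Mean ± SEM, n = 3; one-way ANOVA with Tukey.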

[22] = Antioxidant activity assessed as ABTS radical scavenging activity at 50 uM relative to control; type: functional; how it was run: as §4
[23] = Antioxidant activity assessed as ABTS radical scavenging activity at 100 uM relative to control; type: functional; how it was run: as §4
[24] = Ex vivo antioxidant activity in Swiss mouse assessed as inhibition of canola oil-induced lipid peroxidation in brain by measuring TBARS level at 10 mg/kg, ig measured after 30 mins (reference value: 91.91 +/- 9.38 /g); type: functional; settings: 0.5 h
[25] = Ex vivo antioxidant activity in Swiss mouse assessed as inhibition of canola oil-induced lipid peroxidation in liver by measuring TBARS level at 10 mg/kg, ig measured after 30 mins (reference value: 271.5 +/- 43.88 /g); type: functional; settings: 0.5 h
[26] = Ex vivo antioxidant activity in Swiss mouse assessed as inhibition of canola oil-induced lipid peroxidation in kidney by measuring TBARS level at 10 mg/kg, ig measured after 30 mins (reference value: 438.20 +/- 27.59 /g); type: functional; settings: 0.5 h
[27] = Ex vivo antioxidant activity in Swiss mouse assessed as inhibition of canola oil-induced glutathione peroxidase activity in brain by measuring oxidation of NADPH at 10 mg/kg, ig measured after 30 mins by spectrophotometric method (reference value: 12.8 +/- 2.28 nmol/g); type: functional; settings: 0.5 h
How it was run: (§5)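 Swiss mice dosed orally at 10 mg/kg (vehicle canola oil); brain S1 prepared 30 min later. SOD measured as inhibition of epinephrine autoxidation in Na2CO3 50 mM pH 10.3 at 480 nm, one unit = 50% inhibition at 26 °C. GPx measured as NADPH decay coupled to glutathione reductase with H2O2 and GSH. Mean ± SEM, 6 mice per group; Student's t-test.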

[28] = Ex vivo antioxidant activity in Swiss mouse assessed as inhibition of canola oil-induced superoxide dismutase activity in brain by measuring SOD activity at 10 mg/kg, ig measured after 30 mins by spectrophotometric method (reference value: 25.44 +/- 4.12 U/min); type: functional; settings: 0.5 h; how it was run: as §5
[29] = Toxicity in Swiss mouse assessed as change in plasma urea level at 10 mg/kg, ig measured after 30 mins (reference value: 90.31 +/- 0.74 mg/dl); type: organism-based; settings: in vivo, po, 0.5 h
How it was run: (§6)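 Swiss mice dosed intragastrically at 10 mg/kg (control canola oil 10 mL/kg). After 30 min, blood taken by heart puncture into heparin under light isoflurane anesthesia. Plasma obtained at 200 g for 10 min, hemolyzed samples discarded. ALT, AST, urea and creatinine measured with commercial kits. 5–6 mice per group; Student's t-test.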

[30] = Toxicity in Swiss mouse assessed as change in plasma creatinine level at 10 mg/kg, ig measured after 30 mins (reference value: 1.77 +/- 0.05 mg/dl); type: organism-based; settings: in vivo, po, 0.5 h; how it was run: as §6
[31] = Toxicity in Swiss mouse assessed as change in plasma AST level at 10 mg/kg, ig measured after 30 mins (reference value: 148 +/- 8.08 […]); type: organism-based; settings: in vivo, po, 0.5 h; how it was run: as §6
[32] = Toxicity in Swiss mouse assessed as change in plasma ALT level at 10 mg/kg, ig measured after 30 mins (reference value: 110.90 +/- 12.4 IU/L); type: organism-based; settings: in vivo, po, 0.5 h; how it was run: as §6
[33] = Antioxidant activity assessed as ABTS radical scavenging activity at 500 uM relative to control; type: functional; how it was run: as §4
Brain [34] = assay: Antioxidant activity in Swiss mouse brain cerebral tissue assessed as inhibition of SNP-induced lipid peroxidation by measuring TBARS level at 50 uM incubated for 1 hr relative to control; type: functional, tissue-based; parameters: scale not given: the % may be the effect or the level left; how it was run: as §1
Brain [35] = assay: Antioxidant activity in Swiss mouse brain cerebral tissue assessed as inhibition of SNP-induced lipid peroxidation by measuring TBARS level at 100 uM incubated for 1 hr relative to control; type: functional, tissue-based; parameters: scale not given: the % may be the effect or the level left; how it was run: as §1
Brain [36] = assay: Antioxidant activity in Swiss mouse brain cerebral tissue assessed as inhibition of SNP-induced lipid peroxidation by measuring TBARS level at 500 uM incubated for 1 hr relative to control; type: functional, tissue-based; parameters: scale not given: the % may be the effect or the level left; how it was run: as §1

SMILES | Activity (Brain [8]) [%] | Activity (Brain [9]) [U] | Activity [13] | Activity [14] | Activity [15] | Activity [16] | Activity [17] [%] | Activity [18] [%] | Activity [19] [%] | Activity [20] [%] | Activity [21] [%] | Activity [22] [%] | Activity [24] [g⁻¹] | Activity [25] [g⁻¹] | Activity [26] [g⁻¹] | Activity [27] [nmol/g] | Activity [28] [U/min] | Activity [29] [mg/dL] | Activity [30] [mg/dL] | Activity [31] [IU/L] | further results
CCOP(=O)(OCC)[Te]c1ccccc1 | – | – | – | – | – | – | – | – | – | – | – | – | – | – | – | – | – | – | – | – | remaining at 2 h [1]: 20%; Drug metabolism [2]: Metabolite detected
CCOP(=O)(OCC)[Se]c1ccccc1 | – | – | – | – | – | – | – | – | – | – | – | – | – | – | – | – | – | – | – | – | Stabilty [3]: Stable; Stabilty [4]: Stable; Stabilty [5]: Stable; Stabilty [6]: Stable; Stabilty [7]: Stable
COP(=O)(OC)[Se]c1ccc(C)cc1 | 73 | 70.3 | 0.14 | 0.17 | 0.17 | 0.29 | 12.2 | 6.83 | 9.87 | 3.62 | 11.5 | 12.5 | 54.79 | 199.9 | 455.4 | 7.48 | 7.37 | 80.24 | 1.96 | 147.4 | Activity (Brain [10]): 84.9 U; Activity (Brain [11]): 70.1 U; Activity (Brain [12]): 62.7 U; Activity [23]: 29.9%; Activity [32]: 119 IU/L
O=P(OCc1ccccc1)(OCc1ccccc1)[Se]c1ccccc1 | 59.5 | 61.7 | 0.16 | 0.23 | 0.4 | 1.02 | 2.19 | 3.94 | 3.72 | 5.04 | 3.85 | 3.06 | 83 | 263.8 | 580.5 | 6.39 | 17.54 | 98.59 | 1.52 | 155.3 | Activity [23]: 1.86%; Activity [33]: 12.4%; Activity [32]: 138.1 IU/L
CCCCOP(=O)(OCCCC)[Se]c1ccccc1 | 79.3 | 98.3 | 0.11 | 0.15 | 0.15 | 0.3 | 6.14 | 18.4 | 12.2 | 7.38 | 1.92 | 8.76 | 87.71 | 249.4 | 371 | 5.5 | 23.85 | 105 | 1.75 | 159.3 | Activity (Brain [34]): 83.8%; Activity (Brain [35]): 90.4%; Activity (Brain [36]): 57%; Activity (Brain [10]): 76.1 U; Activity (Brain [11]): 61.4 U; Activity [23]: 3.84%; Activity [33]: 2.34%; Activity [32]: 140 IU/L
COc1ccc([Se]P(=O)(OC)OC)cc1 | 87.6 | 94 | 0.16 | 0.16 | 0.19 | 0.26 | 3.72 | 6.95 | 11.9 | 19.1 | 6.76 | 8.6 | 64.64 | 280.8 | 422.5 | 4.98 | 13.47 | 74.39 | 2.36 | 151 | Activity (Brain [34]): 78.6%; Activity (Brain [35]): 78.1%; Activity (Brain [36]): 58%; Activity (Brain [10]): 94.1 U; Activity (Brain [11]): 67.2 U; Activity [23]: 6.91%; Activity [33]: 19.8%; Activity [32]: 119.5 IU/L
Cc1c(C)c2c(c(C)c1O)CCC(C)(C(=O)O)O2 (stereo not given) [TROLOX] | 29.8 | 99 | 0.39 | – | – | – | 93.5 | – | – | – | 94.3 | – | – | – | – | – | – | – | – | – | –
COP(=O)(OC)[Se]c1ccccc1 | 84.7 | 71.5 | 0.11 | 0.12 | 0.12 | 0.16 | 5.53 | 7.83 | 4.68 | 21.9 | 5.02 | 10.3 | 87.34 | 326 | 676.6 | 7.18 | 25.94 | 80.3 | 1.78 | 151.2 | Activity (Brain [34]): 80.6%; Activity (Brain [35]): 85.9%; Activity (Brain [36]): 79.8%; Activity [32]: 117.4 IU/L
